Experimental data gathered from unrelated publications.
Each line is one published result; the experiments were not run side by side.
Target: Cytoplasmic tyrosine-protein kinase BMX (BMX, Homo sapiens, UniProt P51813)
Read-out: enzyme activity
Mode: inhibitor
Sequence (P51813 1-675, as in one of the studies): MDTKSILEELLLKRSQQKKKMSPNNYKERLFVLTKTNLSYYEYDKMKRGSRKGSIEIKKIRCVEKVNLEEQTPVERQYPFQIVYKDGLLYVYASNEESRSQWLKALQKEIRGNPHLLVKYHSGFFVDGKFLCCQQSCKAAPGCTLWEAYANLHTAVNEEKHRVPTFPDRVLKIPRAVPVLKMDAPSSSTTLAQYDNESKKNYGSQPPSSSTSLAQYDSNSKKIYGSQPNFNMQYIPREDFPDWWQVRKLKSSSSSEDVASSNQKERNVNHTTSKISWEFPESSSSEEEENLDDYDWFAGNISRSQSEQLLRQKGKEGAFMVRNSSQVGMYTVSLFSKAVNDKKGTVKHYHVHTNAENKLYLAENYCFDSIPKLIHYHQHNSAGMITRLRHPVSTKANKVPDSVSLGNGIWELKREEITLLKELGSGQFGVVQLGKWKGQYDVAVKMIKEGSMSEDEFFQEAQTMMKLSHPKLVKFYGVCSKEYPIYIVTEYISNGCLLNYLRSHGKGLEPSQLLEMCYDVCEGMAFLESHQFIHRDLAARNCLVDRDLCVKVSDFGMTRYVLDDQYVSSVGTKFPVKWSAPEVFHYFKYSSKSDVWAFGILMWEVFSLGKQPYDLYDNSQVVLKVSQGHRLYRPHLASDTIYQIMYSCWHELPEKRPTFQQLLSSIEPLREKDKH

SMILES	test	setting	remaining activity [%]
CC(C)(O)[C@H]1CC[C@H](Nc2ccc3ncc(-c4cccc(C(F)(F)F)c4)n3n2)CC1	–	1 µM	71.5
Cc1sc(C(=O)NC2COC2)cc1-n1cc(NC(=O)Nc2c(F)cccc2Cl)cn1	–	10 µM	92.9
CCN(CC)c1ccc(C2=NNC(=O)CC2C)cc1[N+](=O)[O-] (stereo not drawn)	–	10 µM	96
Cc1cnc(NC2CCOCC2)nc1-n1cnc(C(=O)NC(CN)c2cc(F)cc(Cl)c2)c1 (stereo not drawn)	radiometric	1 µM	117
CC(C)(C)c1nc2c(s1)c1nc(N)ncc1c1ccc(NS(=O)(=O)c3c(F)cccc3F)c(F)c12	radiometric	1 µM	87
Cc1ccc(C(=O)Nc2ccc(CN3CCN(C)CC3)c(C(F)(F)F)c2)cc1C#Cc1cnc2cccnn12	–	23.5 nM	47
CCN(CC)CCNC(=O)c1c(C)[nH]c(/C=C2\C(=O)Nc3ccc(Cl)cc32)c1C	–	0.5 µM	99.3
O=C(Nc1cnn(-c2csc(C(=O)NC3COC3)c2)c1)Nc1c(F)cccc1Cl	–	5 µM	96.8
O=C(O)c1ccc2c3c1cccc3c(=O)n1c3ccccc3nc21	–	0.5 µM	96.4
COc1cc(Cl)c(C(=O)N[C@@H](CN[C@H]2CC[C@@H](N)CC2)Cc2ccc(C#N)cc2)cc1-c1ccc(CN[C@H](C)c2ccc(C)cc2)o1	–	1 µM	72
COc1ccc(C(=O)Nc2sc3c(c2C(N)=O)CCCC3)cc1OC	–	0.5 µM	89.8
Nc1ncnc2occ(-c3ccc(NC(=O)Nc4cc(C(F)(F)F)ccc4F)cc3)c12	–	20 µM	0.5
COc1cc2ncc(-c3ccccc3)nc2cc1OC	–	0.5 µM	92.2
CC(C)(C)c1nc(-c2cccc(NS(=O)(=O)c3c(F)cccc3F)c2F)c(-c2ccnc(N)n2)s1	radiometric	1 µM	75
CCCOc1ccc(OC)c(F)c1C(=O)c1ccc(C(=O)N[C@@H]2CNC[C@H]2NC(=O)c2ccc3[nH]ncc3c2)cc1	–	10 µM	87
